From ChEMBL document CHEMBL5346886 (Eur J Med Chem, 2023)
Active and inactive are the calls of the source. The calls are words filed in the database; no cut-off is given here.

Key:
[1] = Drug metabolism in Sprague-Dawley rat assessed as hydrolysis-mediated GS-441524 metabolite formation at 5 mg/kg, iv administered as single dose and measured after 24 hrs by LC-MS/MS analysis; type: ADME, organism-based; conditions: in vivo
[2] = system: Murine hepatitis virus; assay: Antiviral activity against murine hepatitis virus-A59 infected in BALB/c mouse assessed as reduction in IFN-beta production in lungs at 200 mg/kg, po administered once daily one hour post infection and measured after 3 days by ELISA analysis; type: functional, organism-based; conditions: time 3.0 day
In short: (§1)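 MHV-A59 was inoculated intranasally into male BALB/c mice (30 μL, TCID50 = 10−7.125/100 μL), with oral dosing once daily from 1 hpi for four days. At 3 dpi, 0.1 g lung or liver from 4 mice per group was homogenized in 0.9 mL water at 4 °C and centrifuged. Supernatant IFN-β was read by ELISA; TNF-α, IFN-γ, IL-1β, IL-6 and CXCL10 by multi-analyte kit, with OD 450 nm against standards.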

[3] = system: Murine hepatitis virus; assay: Antiviral activity against murine hepatitis virus-A59 infected in BALB/c mouse assessed as reduction in IL-6 production in lungs at 200 mg/kg, po administered once daily one hour post infection and measured after 3 days by ELISA analysis; type: functional, organism-based; conditions: time 3.0 day; in short: as §1
[4] = system: Murine hepatitis virus; assay: Antiviral activity against murine hepatitis virus-A59 infected in BALB/c mouse assessed as remission of hemorrhage in liver at 200 mg/kg, po administered once daily one hour post infection and measured after 3 days by H&E staining based analysis; type: functional, organism-based; conditions: time 3.0 day
In short: (§2)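 In male BALB/c mice (3–4 weeks), MHV-A59 was given intranasally (30 μL, TCID50 = 10−7.125/100 μL). Oral dosing once daily in a Cremophor EL/PBS/DMSO vehicle began at 1 hpi and lasted four days. At 3 dpi, lungs and livers from 4 mice per group were fixed in zinc formalin and paraffin-embedded. Sections of about 4 μm were stained with H&E and examined at 200× and 400×.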

[5] = Drug distribution in BALB/c mouse lung assessed as hydrolyzed ibuprofen metabolite at 200 mg/kg, po administered as single dose and measured after 1 hrs by LC-MS/MS analysis; type: ADME, organism-based; conditions: in vivo
[6] = system: Murine hepatitis virus; assay: Potency index, ratio of GS-441524 EC50 to test compound EC50 for antiviral activity against Murine hepatitis virus-A59 infected in mouse L929 cells assessed as reduction in viral copy pre-infected with cell for 1 hrs followed by compound addition and measured after 48 hrs by RT-qPCR analysis; type: functional
[7] = Toxicity in BALB/c mouse infected with murine hepatitis virus-A59 assessed as effect on survival at 50 to 200 mg/kg, po administered once daily one hour post infection and measured after 23 days; conditions: in vivo, 552 h
[8] = system: Murine hepatitis virus; assay: Antiviral activity against murine hepatitis virus-A59 infected in BALB/c mouse assessed as alleviation of lymphocytes infiltration in lungs at 200 mg/kg, po administered once daily one hour post infection and measured after 3 days by H&E staining based analysis; type: functional, organism-based; conditions: time 3.0 day; in short: as §2
[9] = system: Murine hepatitis virus; assay: Antiviral activity against murine hepatitis virus-A59 infected in BALB/c mouse assessed as alleviation of interstitial pneumonia in lungs at 200 mg/kg, po administered once daily one hour post infection and measured after 3 days by H&E staining based analysis; type: functional, organism-based; conditions: time 3.0 day; in short: as §2
[10] = system: Murine hepatitis virus; assay: Antiviral activity against murine hepatitis virus-A59 infected in BALB/c mouse assessed as reduction in IL-1beta production in lungs at 200 mg/kg, po administered once daily one hour post infection and measured after 3 days by ELISA analysis; type: functional, organism-based; conditions: time 3.0 day; in short: as §1
[11] = system: Murine hepatitis virus; assay: Antiviral activity against murine hepatitis virus-A59 infected in BALB/c mouse assessed as alleviation of thickened alveolar septa in lungs at 200 mg/kg, po administered once daily one hour post infection and measured after 3 days by H&E staining based analysis; type: functional, organism-based; conditions: time 3.0 day; in short: as §2
[12] = system: Murine hepatitis virus; assay: Antiviral activity against murine hepatitis virus-A59 infected in BALB/c mouse assessed as remission of fulminant hepatitis in liver at 200 mg/kg, po administered once daily one hour post infection and measured after 3 days by H&E staining based analysis; type: functional, organism-based; conditions: time 3.0 day; in short: as §2
[13] = system: Murine hepatitis virus; assay: Antiviral activity against Murine hepatitis virus-A59 infected in mouse L929 cells assessed as reduction in viral copy pre-infected with cell for 1 hrs followed by compound addition and measured after 48 hrs by RT-qPCR analysis; type: functional, organism-based; conditions: Murine coronavirus
In short: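 L929 cells in DMEM with 10% FBS were washed serum-free at 80% confluence and infected with MHV-A59 at MOI 0.01 for 1 h at 37 °C. Compounds were added at 0.1–100 μmol/L, with DMSO as blank control. After 48 h at 37 °C, the viral M gene in supernatant was measured by qRT-PCR. Percent inhibition was derived from copy number and EC50 from curve fitting.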

[14] = Drug metabolism in Sprague-Dawley rat assessed as hydrolysis-mediated ibuprofen metabolite formation at 5 mg/kg, iv administered as single dose and measured after 24 hrs by LC-MS/MS analysis; type: ADME, organism-based; conditions: in vivo
[15] = system: Feline infectious peritonitis virus; assay: Antiviral activity against Feline infectious peritonitis virus infected in CRFK cells assessed as reduction in viral copy pre-infected with cells for 1 hrs followed by compound addition and measured after 48 hrs by RT-qPCR analysis; type: functional, organism-based; conditions: Alphacoronavirus 1, CRFK
In short: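 CRFK cells (CCoV, FIPV) or ST cells (TGEV) were grown in DMEM with 10% FBS at 37 °C, 5% CO2. At 80% confluence they were washed in serum-free medium and infected at MOI 0.01 for 1 h at 37 °C. Compounds were then added at 0.1–100 μmol/L, with DMSO as blank. After 48 h, cells and supernatants were analysed by qRT-PCR. Inhibition came from viral copy number, and EC50 from curve fitting.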

[16] = system: Murine hepatitis virus; assay: Antiviral activity against murine hepatitis virus-A59 infected in BALB/c mouse model of acute liver injury assessed as reduction in plasma AST level at 10 to 200 mg/kg, po administered once daily one hour post infection and measured after 3 days; type: functional, organism-based; conditions: dose 10-200 mg/kg, time 3.0 day
In short: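 Male BALB/c mice were infected intranasally with MHV-A59 (30 μL, TCID50 = 10−7.125/100 μL) and dosed orally once daily from 1 hpi for four days in 15% Cremophor EL/82.5% PBS/2.5% DMSO. At 3 dpi, blood from 4 euthanized mice per group was left to clot at room temperature and centrifuged. Serum ALT and AST were measured on a clinical chemistry analyzer.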

[17] = Drug distribution in BALB/c mouse liver assessed as hydrolyzed ibuprofen metabolite at 200 mg/kg, po administered as single dose and measured after 1 hrs by LC-MS/MS analysis; type: ADME, organism-based; conditions: in vivo
[18] = Drug distribution in BALB/c mouse plasma assessed as hydrolyzed ibuprofen metabolite at 200 mg/kg, po administered as single dose and measured after 1 hrs by LC-MS/MS analysis; type: ADME, organism-based; conditions: in vivo
[19] = system: Murine hepatitis virus; assay: Antiviral activity against murine hepatitis virus-A59 infected in BALB/c mouse assessed as remission of hepatocyte necrosis at 200 mg/kg, po administered once daily one hour post infection and measured after 3 days by H&E staining based analysis; type: functional, organism-based; conditions: time 3.0 day; in short: as §2

## CC(C)Cc1ccc(C(C)C(=O)OC[C@H]2O[C@@](C#N)(c3ccc4c(N)ncnn34)[C@H](O)[C@@H]2O)cc1 (some centres undefined)
[1]
  Drug metabolism: Metabolite_Detected
[2]
  Activity: Active
[3]
  Activity: Active
[4]
  Activity: Active
[5]
  Drug uptake: Active
[6]
  Ratio EC50: 8
[7]
  Activity: Toxic
[8]
  Activity: Active
[9]
  Activity: Active
[10]
  Activity: Active
[11]
  Activity: Active
[12]
  Activity: Active
[13]
  EC50: 1.15 µM
[14]
  Drug metabolism: Metabolite_Detected
[15]
  EC50: 7.34 µM
[16]
  Activity: Active
[17]
  Drug uptake: Active
[18]
  Drug uptake: Active
[19]
  Activity: Active
